The array DNA melting data of Ke et al. (doi:10.1101/2024.01.08.574731)

What was measured:
[1] = melting temperature; fluorescence melt of hairpins on a sequencing array, two-state fit, raised by 9.35 °C to match UV melts; settings: sodium 0.088 M
Outline: (§1)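 Library hairpins on a sequenced MiSeq flow cell carried annealed Cy3 and quencher oligos, and their Cy3 fluorescence was imaged in 50 mM Na-HEPES pH 8.0 with 25 mM NaCl, in 2.5 °C steps up to 60 °C. Signals were normalised to Cy3 before quenching and to control constructs. Melting temperature and folding enthalpy were obtained from bootstrapped two-state fits, combined by inverse-variance weighting across four replicates, and the fitted temperatures were then raised by 9.35 °C to match UV melts.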

[2] = folding enthalpy; higher = less favourable; fluorescence melt of hairpins on a sequencing array, two-state fit; settings: sodium 0.088 M
Outline: as §1

GGAGGAGGAAACCCCTCC (((((.(....).)))))
Tm [1]: 48.1 °C
folding enthalpy [2]: -26.7 kcal/mol

GGAGGAGGAAACTCCTCC (((((((....)))))))
Tm [1]: 65.9 °C
folding enthalpy [2]: -40.3 kcal/mol

GGAGGAGGAAACTCTTCC (((.(((....))).)))
Tm [1]: 42.2 °C
folding enthalpy [2]: -29.1 kcal/mol

GGAGGATCGAAAGATTCC (((..(((....))))))
Tm [1]: 28.4 °C
folding enthalpy [2]: -19.1 kcal/mol

GGAGGCCGAAAGGCTCC (((.(((....))))))
Tm [1]: 57.2 °C
folding enthalpy [2]: -21.1 kcal/mol

GGAGGCGAAAGCCACTCC ((((((....)))..)))
Tm [1]: 42.6 °C
folding enthalpy [2]: -12.1 kcal/mol

GGAGGCGAAAGCCATTCC ((((((....)))..)))
Tm [1]: 34.7 °C
folding enthalpy [2]: -7.5 kcal/mol

GGAGGCGAAAGCCCCTCC ((((((....)))..)))
Tm [1]: 59.1 °C
folding enthalpy [2]: -12.6 kcal/mol

GGAGGCGAAAGCCGTTCC ((((((....)))..)))
Tm [1]: 41.6 °C
folding enthalpy [2]: -8.29 kcal/mol

GGAGGCGAAAGCCTATCC ((((((....)))..)))
Tm [1]: 40.8 °C
folding enthalpy [2]: -9.28 kcal/mol

GGAGGCTCGAAAGAGTCC (((..(((....))))))
Tm [1]: 35.8 °C
folding enthalpy [2]: -14.4 kcal/mol

GGAGGGGGAAACCCCCCC ((.((((....)))).))
Tm [1]: 50.9 °C
folding enthalpy [2]: -14.9 kcal/mol

GGAGGGGGAAACCTCTCC ((((.((....)).))))
Tm [1]: 51.3 °C
folding enthalpy [2]: -35.8 kcal/mol

GGAGGTCCGAAAGGATCC (((..(((....))))))
Tm [1]: 38.3 °C
folding enthalpy [2]: -12 kcal/mol

GGAGGTGCGAAAGCATCC (((..(((....))))))
Tm [1]: 39.3 °C
folding enthalpy [2]: -11.6 kcal/mol

GGAGTACCGAAAGGTTCC (((..(((....))))))
Tm [1]: 36.3 °C
folding enthalpy [2]: -15 kcal/mol

GGAGTACGAAAGTAATCC (((.(((....))).)))
Tm [1]: 51.4 °C
folding enthalpy [2]: -31 kcal/mol

GGAGTAGCGAAAGCTTCC (((..(((....))))))
Tm [1]: 38.2 °C
folding enthalpy [2]: -16.1 kcal/mol

GGAGTAGGAAACTATTCC (((.(((....))).)))
Tm [1]: 37.5 °C
folding enthalpy [2]: -21.4 kcal/mol

GGAGTAGGAAACTGCTTC (.((.((....)).)).)
Tm [1]: 41.4 °C
folding enthalpy [2]: -32.7 kcal/mol

GGAGTCACGAAAGTGTCC (((..(((....))))))
Tm [1]: 32.1 °C
folding enthalpy [2]: -13.7 kcal/mol

GGAGTCGAAAGACAGTCC ((((((....)))..)))
Tm [1]: 31.5 °C
folding enthalpy [2]: -14.3 kcal/mol

GGAGTCGAAAGACCATCC ((((((....)))..)))
Tm [1]: 29.5 °C
folding enthalpy [2]: -11.2 kcal/mol

GGAGTCGAAAGACCGTCC ((((((....)))..)))
Tm [1]: 32.2 °C
folding enthalpy [2]: -12.7 kcal/mol

GGAGTCGAAAGACGCTCC ((((((....)))..)))
Tm [1]: 42.3 °C
folding enthalpy [2]: -12.6 kcal/mol

GGAGTCGAAAGACGTTCC ((((((....)))..)))
Tm [1]: 37.6 °C
folding enthalpy [2]: -11.3 kcal/mol

GGAGTCGAAAGACTCTCC ((((((....)))..)))
Tm [1]: 51.6 °C
folding enthalpy [2]: -10.2 kcal/mol

GGAGTGCGAAAGCAGTCC (((.(((....))).)))
Tm [1]: 65.8 °C
folding enthalpy [2]: -30.1 kcal/mol

GGAGTGGAAACACTCC ((((((....))))))
Tm [1]: 63.2 °C
folding enthalpy [2]: -33 kcal/mol

GGAGTGGGAAACCGCTTC (.((.((....)).)).)
Tm [1]: 38 °C
folding enthalpy [2]: -25.7 kcal/mol

GGAGTTCGAAAGAAGTCC (((.(((....))).)))
Tm [1]: 54.1 °C
folding enthalpy [2]: -41.3 kcal/mol

GGAGTTGGAAACAACCCC ((.((((....)))).))
Tm [1]: 43.5 °C
folding enthalpy [2]: -22.8 kcal/mol

GGAGTTGGAAACGACTCC (((((.(....).)))))
Tm [1]: 54.9 °C
folding enthalpy [2]: -23.2 kcal/mol

GGAGTTGGAAACGACTTC (.(((.(....).))).)
Tm [1]: 59.7 °C
folding enthalpy [2]: -35.4 kcal/mol

GGATAACGAAAGTTTTCC (((.(((....))).)))
Tm [1]: 43.7 °C
folding enthalpy [2]: -27.6 kcal/mol

GGATAAGCGAAAGCTTCC (((..(((....))))))
Tm [1]: 35.5 °C
folding enthalpy [2]: -12.4 kcal/mol

GGATACCGAAAGGTTCC (((.(((....))))))
Tm [1]: 49.3 °C
folding enthalpy [2]: -25.6 kcal/mol
